# Data taken from ChEMBL document CHEMBL1126849, “Synthesis of A-ring fluorinated derivatives of (17 alpha,20E/Z)-[125I]iodovinylestradiols: effect on receptor binding and receptor-mediated target tissue uptake” (J Med Chem, 1993).
# Experiments:
# Conditions in all cases: in vivo
# Rattus norvegicus [1] = assay: Biodistribution in spleen of immature female rat after 1 hr administration of 3 micro Ci (111 kBq) in the absence of 60 microg estradiol; assay type: ADME, organism-based
# Outline: (§1)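 Immature female Long Evans rats (21–24 days, 45–70 g), three to five per group, given 125I-labeled steroid (3 μCi, 111 kBq) by lateral tail vein without anesthesia. Vehicle: ethanol diluted in saline with 1% Tween-80, final ethanol 9%, 0.22 μm filtered. +E2 groups received 60 μg unlabeled estradiol co-injected. Killed under ether at set times; tissues KCl-washed, blotted, weighed, gamma counted; %ID/g, mean with SE.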
# Rattus norvegicus [2] = assay: Biodistribution in blood of immature female rat after 5 hour administration of 3 micro Ci (111 kBq) in the absence of 60 microg estradiol; assay type: ADME, organism-based
# Outline: (§2)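 Immature female Long Evans rats (21–24 days, 45–70 g), unanesthetized in retention cages, given 3 µCi (111 kBq) 125I-labeled steroid i.v. via lateral tail vein. Vehicle was ethanol diluted in saline containing 1% Tween-80, giving 9% ethanol final. The blocking group received 60 µg unlabeled estradiol co-injected. Rats were killed under ether by axillary bleeding, and tissues were KCl-washed and gamma-counted. Data are %ID/g, mean ± SE, n=3–5.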
# Rattus norvegicus [3] = assay: Biodistribution in liver of immature female rat after 12 hour administration of 3 micro Ci (111 kBq) in the absence of 60 microg estradiol; assay type: ADME, organism-based; outline: as §2
# Rattus norvegicus [4] = assay: Biodistribution in kidney of immature female rat after 12 hour administration of 3 micro Ci (111 kBq) in the absence of 60 microg estradiol; assay type: ADME, organism-based; outline: as §2
# Rattus norvegicus [5] = assay: Biodistribution in spleen of immature female rat after 12 hour administration of 3 micro Ci (111 kBq) in the absence of 60 microg estradiol; assay type: ADME, organism-based; outline: as §1
# Rattus norvegicus [6] = assay: Biodistribution in uterus / spleen, muscle, lungs of immature female rat after 12 hour administration of 3 micro Ci (111 kBq) in the absence of 60 microg estradiol; assay type: ADME, organism-based
# Outline: (§3)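 Immature female Long Evans rats (21–24 days, 45–70 g), 3–5 per group, unanesthetized in retention cages, given 3 μCi (111 kBq) 125I-labeled steroid by lateral tail vein. Vehicle: ethanol diluted with saline containing 1% Tween-80, final ethanol 9%. +E2 group co-injected 60 μg unlabeled estradiol (1 h only). Killed under ether; tissues KCl-washed, weighed, gamma-counted. Output: %ID/g (mean, SE) and uterus to blood or nontarget (muscle, spleen, lungs) ratios.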
# Rattus norvegicus [7] = assay: Biodistribution in kidney of immature female rat after 1 hr administration of 3 micro Ci (111 kBq) in the absence of 60 microg estradiol; assay type: ADME, organism-based; outline: as §2
# Rattus norvegicus [8] = assay: Biodistribution in fat of immature female rat after 12 hour administration of 3 micro Ci (111 kBq) in the absence of 60 microg estradiol; assay type: ADME, organism-based, Adipose tissue; outline: as §2
# Rattus norvegicus [9] = assay: Biodistribution in fat of immature female rat after 5 hour administration of 3 micro Ci (111 kBq) in the absence of 60 microg estradiol; assay type: ADME, organism-based, Adipose tissue; outline: as §2
# Rattus norvegicus [10] = assay: Biodistribution in spleen of immature female rat after 3 hour administration of 3 micro Ci (111 kBq) in the absence of 60 microg estradiol; assay type: ADME, organism-based; outline: as §1
# Rattus norvegicus [11] = assay: Biodistribution in thyroid of immature female rat after 1 hr administration of 3 micro Ci (111 kBq) in the presence of (+E2); assay type: ADME, organism-based, Thyroid gland; outline: as §1
# Rattus norvegicus [12] = assay: Biodistribution in fat of immature female rat after 3 hour administration of 3 micro Ci (111 kBq) in the absence of 60 microg estradiol; assay type: ADME, organism-based, Adipose tissue; outline: as §2
# Rattus norvegicus [13] = assay: Biodistribution in uterus / blood of immature female rat after 3 hour administration of 3 micro Ci (111 kBq) in the absence of 60 microg estradiol; assay type: ADME, organism-based
# Outline: (§4)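 Same in vivo procedure: immature female Long Evans rats (21–24 days), three to five per group, 3 μCi (111 kBq) tracer i.v. via tail vein in 9% ethanol/saline/1% Tween-80, ± 60 μg estradiol co-injected at 1 h. Uterus %ID/g (gamma counting) divided by blood, or by nontarget organ (muscle, spleen, lungs), %ID/g to give ratios.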
# Rattus norvegicus [14] = assay: Biodistribution in uterus / blood of immature female rat after 5 hour administration of 3 micro Ci (111 kBq) in the absence of 60 microg estradiol; assay type: ADME, organism-based; outline: as §4
# Rattus norvegicus [15] = assay: Biodistribution in liver of immature female rat after 5 hour administration of 3 micro Ci (111 kBq) in the absence of 60 microg estradiol; assay type: ADME, organism-based; outline: as §2
# Rattus norvegicus [16] = assay: Biodistribution in liver of immature female rat after 1 hr administration of 3 micro Ci (111 kBq) in the absence of 60 microg estradiol; assay type: ADME, organism-based; outline: as §2
# Rattus norvegicus [17] = assay: Biodistribution in fat of immature female rat after 1 hr administration of 3 micro Ci (111 kBq) in the presence of (+E2); assay type: ADME, organism-based, Adipose tissue; outline: as §2
# Rattus norvegicus [18] = assay: Biodistribution in lungs of immature female rat after 1 hr administration of 3 micro Ci (111 kBq) in the absence of 60 microg estradiol; assay type: ADME, organism-based, Lung; outline: as §2
# Rattus norvegicus [19] = assay: Biodistribution in blood of immature female rat after 1 hr administration of 3 micro Ci (111 kBq) in the presence of (+E2); assay type: ADME, organism-based; outline: as §2
# Rattus norvegicus [20] = assay: Biodistribution in uterus / spleen, muscle, lungs of immature female rat after 3 hour administration of 3 micro Ci (111 kBq) in the absence of 60 microg estradiol; assay type: ADME, organism-based; outline: as §3
# Rattus norvegicus [21] = assay: Biodistribution in thyroid of immature female rat after 12 hour administration of 3 micro Ci (111 kBq) in the absence of 60 microg estradiol; assay type: ADME, organism-based, Thyroid gland; outline: as §1
# Rattus norvegicus [22] = assay: Biodistribution in thyroid of immature female rat after 5 hour administration of 3 micro Ci (111 kBq) in the absence of 60 microg estradiol; assay type: ADME, organism-based, Thyroid gland; outline: as §1
# Rattus norvegicus [23] = assay: Biodistribution in muscle of immature female rat after 1 hr administration of 3 micro Ci (111 kBq) in the presence of (+E2); assay type: ADME, organism-based, Muscle tissue; outline: as §1
# Rattus norvegicus [24] = assay: Biodistribution in kidney of immature female rat after 1 hr administration of 3 micro Ci (111 kBq) in the presence of (+E2); assay type: ADME, organism-based; outline: as §2
# Rattus norvegicus [25] = assay: Biodistribution in liver of immature female rat after 3 hour administration of 3 micro Ci (111 kBq) in the absence of 60 microg estradiol; assay type: ADME, organism-based; outline: as §2
# Rattus norvegicus [26] = assay: Biodistribution in uterus / blood of immature female rat after 12 hour administration of 3 micro Ci (111 kBq) in the absence of 60 microg estradiol; assay type: ADME, organism-based; outline: as §4
ID/g (Rattus norvegicus [1]),ID/g (Rattus norvegicus [2]),ID/g (Rattus norvegicus [3]),ID/g (Rattus norvegicus [4]),ID/g (Rattus norvegicus [5]),uterus to nontarget tissue ratio (Rattus norvegicus [6]),ID/g (Rattus norvegicus [7]),ID/g (Rattus norvegicus [8]),ID/g (Rattus norvegicus [9]),ID/g (Rattus norvegicus [10]),ID/g (Rattus norvegicus [11]),ID/g (Rattus norvegicus [12]),uterus to blood %ID/g ratio (unitless) (Rattus norvegicus [13]),uterus to blood ratio (Rattus norvegicus [14]),ID/g (Rattus norvegicus [15]),ID/g (Rattus norvegicus [16]),ID/g (Rattus norvegicus [17]),ID/g (Rattus norvegicus [18]),ID/g (Rattus norvegicus [19]),"Uterus to nontarget tissue (spleen, muscle, lungs) uptake ratio (Rattus norvegicus [20])",Compound,other results
0.31%,0.17%,1%,0.15%,0.12%,2.55%,0.63%,0.92%,1.28%,0.43%,114%,1.36%,4.11%,3.69%,1.38%,2.29%,1.48%,0.54%,0.29%,3%,C[C@@H]1Cc2cc(O)c(F)cc2[C@H]2CC[C@@]3(C)[C@@H](CC[C@@]3(O)/C=C/I)[C@H]12,ID/g (Rattus norvegicus [21]): 446%; ID/g (Rattus norvegicus [22]): 203%; ID/g (Rattus norvegicus [23]): 0.31%; ID/g (Rattus norvegicus [24]): 0.49%; ID/g (Rattus norvegicus [25]): 1.53%; Uterus-to-blood radioactivity ratio (dimensionless) (Rattus norvegicus [26]): 2.99%
1.12%,0.33%,1.69%,0.36%,0.47%,15.99%,1.11%,0.84%,2.2%,0.74%,204%,1.54%,14.81%,11.08%,2.51%,2.19%,1.58%,0.56%,0.32%,7.35%,C[C@@H]1Cc2cc(O)c(F)cc2[C@H]2CC[C@@]3(C)[C@@H](CC[C@@]3(O)/C=C\I)[C@H]12,ID/g (Rattus norvegicus [21]): 745%; ID/g (Rattus norvegicus [22]): 424%; ID/g (Rattus norvegicus [23]): 0.29%; ID/g (Rattus norvegicus [24]): 0.62%; ID/g (Rattus norvegicus [25]): 1.81%; Uterus-to-blood radioactivity ratio (dimensionless) (Rattus norvegicus [26]): 18.13%
0.83%,0.32%,1.48%,0.15%,0.18%,6.75%,1.44%,0.45%,1.57%,0.8%,243%,1.82%,8.28%,12.41%,3.11%,3.5%,4.31%,0.95%,0.51%,8.2%,CO[C@H]1C[C@@]2(C)[C@@H](CC[C@@]2(O)/C=C/I)[C@@H]2CCc3cc(O)c(F)cc3[C@H]21,ID/g (Rattus norvegicus [21]): 571%; ID/g (Rattus norvegicus [22]): 412%; ID/g (Rattus norvegicus [23]): 1.02%; ID/g (Rattus norvegicus [24]): 1.58%; ID/g (Rattus norvegicus [25]): 3.56%; Uterus-to-blood radioactivity ratio (dimensionless) (Rattus norvegicus [26]): 10.45%
